# Test results as given in ChEMBL document CHEMBL1765029, “Synthesis and biological evaluation of estradiol linked pyrrolo[2,1-c][1,4]benzodiazepine (PBD) conjugates as potential anticancer agents” (2011).
# Active and inactive are the calls of the source. No cut-off for these calls is given here.
# Columns and labels:
# MCF7 [1] = assay: Reduction in Cdk1 protein level in human MCF7 cells at 4 uM after 24 hrs by Western blot analysis; assay type: functional, cell-based
# In short: (§1)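 MCF-7 cells (5 × 10⁵ per 60 mm dish) grown 24 h, then treated at 4 µM for 24 h. Lysis in ice-cold RIPA buffer with protease/phosphatase inhibitors; protein measured by Bradford. Fifty µg per lane resolved on 12% SDS-PAGE and transferred to PVDF. Blocked 2 h, primary antibody overnight at 4 °C, chemiluminescent detection; β-actin as loading control.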
# MCF7 [2] = assay: Down regulation of NF-kappa B p65 protein in human MCF7 cells at 4 uM after 24 hrs by Western blot analysis; assay type: functional, cell-based; in short: as §1
# MCF7 [3] = assay: Cell cycle arrest in human MCF7 cells assessed as accumulation at G2/M phase using propidium iodide staining at 4 uM after 24 hrs by flow cytometry; assay type: functional
# In short: (§2)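 MCF-7 cells (5 × 10⁵ per 60 mm dish) grown 24 h, then exposed to 4 µM compound for a further 24 h; DMSO-treated control. Cells trypsinised, fixed in ice-cold 70% ethanol at 4 °C for 30 min, RNase-treated (1 mg/mL, 37 °C, 30 min), stained with propidium iodide/citrate/Triton X-100. DNA content read on 20,000 events by flow cytometry; percent cells per phase reported.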
# MCF7 [4] = assay: Down regulation of HDAC-3 protein in human MCF7 cells at 4 uM after 24 hrs by Western blot analysis; assay type: functional, cell-based; in short: as §1
# [5] = Cytotoxicity against human DWD cells by sulforhodamine B method; assay type: functional
# MCF7 [6] = assay: Down regulation of HDAC-1 protein in human MCF7 cells at 4 uM after 24 hrs by Western blot analysis; assay type: functional, cell-based; in short: as §1
# MCF7 [7] = assay: Induction of apoptosis in human MCF7 cells assessed as activation of procaspase-7 at 4 uM after 24 hrs by Western blot analysis; assay type: functional, cell-based; in short: as §1
# Tubulin (Homo sapiens) = Tubulin (Homo sapiens) (UniProt P68371+Q9H4B7+P0DPH7+P68366+Q13509+Q71U36+P04350+Q3ZCM7+P07437+P68363+Q9BQE3+Q6PEY2+Q13885+Q9BVA1+Q9BUF5); assay: Inhibition of tubulin polymerization in human MCF7 cells assessed as disruption of microtubule network at 4 uM after 24 hrs by DAPI based immunofluorescence assay; assay type: cell-based
# In short: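 MCF-7 cells on glass coverslips incubated 24 h with or without 4 µM compound. Fixed in 4% paraformaldehyde/0.02% glutaraldehyde, permeabilised in −20 °C methanol, blocked 1 h in 1% BSA/PBS. Stained with mouse anti-tubulin primary and Cy3 anti-mouse IgG secondary, nuclei with DAPI. Confocal images scored for microtubule integrity; nocodazole as reference.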
# MCF7 [8] = assay: Cell cycle arrest in human MCF7 cells assessed as accumulation at G0 phase using propidium iodide staining at 4 uM after 24 hrs by flow cytometry; assay type: functional; in short: as §2
# MCF7 [9] = assay: Cytotoxicity against human MCF7 cells by sulforhodamine B method; assay type: functional
# HOP-62 = assay: Cytotoxicity against human HOP62 cells by sulforhodamine B method; assay type: functional
# MCF7 [10] = assay: Cell cycle arrest in human MCF7 cells assessed as accumulation at G1 phase using propidium iodide staining at 4 uM after 24 hrs by flow cytometry; assay type: functional; in short: as §2
# ZR-75-1 = assay: Cytotoxicity against human ZR-75-1 cells by sulforhodamine B method; assay type: functional
# [11] = Cytotoxicity against human Gurav cells by sulforhodamine B method; assay type: functional
# MCF7 [12] = assay: Induction of apoptosis in human MCF7 cells assessed up-regulation of p53 protein level at 4 uM after 24 hrs by Western blot analysis; assay type: functional, cell-based; in short: as §1
# MCF7 [13] = assay: Induction of apoptosis in human MCF7 cells assessed up-regulation of p21 protein level at 4 uM after 24 hrs by Western blot analysis; assay type: functional, cell-based; in short: as §1
# MCF7 [14] = assay: Cell cycle arrest in human MCF7 cells assessed as accumulation at S phase using propidium iodide staining at 4 uM after 24 hrs by flow cytometry; assay type: functional; in short: as §2
# MCF7 [15] = assay: Induction of apoptosis in human MCF7 cells assessed as up-regulation of Bax gene at 4 uM after 24 hrs by Western blot analysis; assay type: functional, cell-based; in short: as §1
# MCF7 [16] = assay: Induction of apoptosis in human MCF7 cells assessed as DNA fragmentation at 4 uM after 24 hrs by TUNEL assay relative to control; assay type: functional, cell-based
# In short: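 MCF-7 cells treated at 4 µM for 24 h; untreated cells as control. Nuclear DNA fragmentation detected by TdT-mediated fluorescein-dUTP nick-end labelling (ApoAlert kit). Labelled cells imaged by confocal microscopy, green stain marking TUNEL-positive cells.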
# PC-3 = assay: Cytotoxicity against human PC3 cells by sulforhodamine B method; assay type: functional
# SiHa = assay: Cytotoxicity against human SiHa cells by sulforhodamine B method; assay type: functional
# KB = assay: Cytotoxicity against human KB cells by sulforhodamine B method; assay type: functional
# COLO 205 = assay: Cytotoxicity against human COLO205 cells by sulforhodamine B method; assay type: functional
# MCF7 [17] = assay: Cytotoxicity against human MCF7 cells at 4 uM after 24 hrs by MTT assay; assay type: functional, cell-based
# In short: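 MCF-7 cells seeded at 10,000 per well, incubated overnight, then treated at 4 µM for 24 h; DMSO control. Medium replaced with MTT, 2 h at 37 °C. Formazan solubilised in extraction buffer, absorbance read at 570 nm, expressed as percent viability.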
# A549 = assay: Cytotoxicity against human A549 cells by sulforhodamine B method; assay type: functional
# A2780 = assay: Cytotoxicity against human A2780 cells by sulforhodamine B method; assay type: functional
Compound,Activity (MCF7 [1]),Activity (MCF7 [3]) [%],GI50 [5] [nM],Activity (MCF7 [7]),inhibition (Tubulin (Homo sapiens)),Activity (MCF7 [8]) [%],GI50 (MCF7 [9]) [nM],GI50 (HOP-62) [nM],Activity (MCF7 [10]) [%],GI50 (ZR-75-1) [nM],GI50 [11] [nM],Activity (MCF7 [12]),Activity (MCF7 [14]) [%],GI50 (PC-3) [nM],GI50 (SiHa) [nM],GI50 (KB) [nM],GI50 (COLO 205) [nM],Activity (MCF7 [17]),GI50 (A549) [nM],GI50 (A2780) [nM],other results
COc1cc2c(cc1OCc1cn(CCCOc3ccc4c(c3)CC[C@@H]3[C@@H]4CC[C@]4(C)[C@@H](O)CC[C@@H]34)nn1)N=C[C@@H]1C[C@@H](F)CN1C2=O,Active,36.64,< 100,Active,Active,2,< 100,< 100,30.76,< 100,< 100,Active,30.59,< 100,< 100,< 100,110,Active,< 100,< 100,Activity (MCF7 [2]): Active; Activity (MCF7 [4]): Active; Activity (MCF7 [6]): Active; Activity (MCF7 [13]): Active; Activity (MCF7 [15]): Active; Activity (MCF7 [16]): Active
COc1cc2c(cc1OCc1cn(CCCCCOc3ccc4c(c3)CC[C@@H]3[C@@H]4CC[C@]4(C)[C@@H](O)CC[C@@H]34)nn1)N=C[C@@H]1C[C@@H](F)CN1C2=O,,32.4,120,Active,Active,0.82,< 100,110,42.5,< 100,,Active,25.8,< 100,110,< 100,120,Active,< 100,< 100,Activity (MCF7 [13]): Active; Activity (MCF7 [15]): Active; Activity (MCF7 [16]): Active
COc1cc2c(cc1O)N=C[C@@H]1CCCN1C2=O,Active,4.83,,,,8.5,170,150,73.66,,160,,13,200,170,170,110,Active,160,140,
